Data published in ChEMBL document CHEMBL3808334, “Synthesis and in vitro evaluation of novel triazine analogues as anticancer agents and their interaction studies with bovine serum albumin” (Eur J Med Chem, 2016).

Assays:
Type in all cases: functional
MDA-MB-468 [1] = assay: Growth inhibition of human MDA-MB-468 cells assessed as cell growth at 10^-4 M incubated for 48 hrs by sulforhodamine B assay; conditions: MDA-MB-468, 48 h, read-out: Activity
KM12 [2] = assay: Growth inhibition of human KM12 cells incubated for 48 hrs by sulforhodamine B assay; conditions: KM12, 48 h
Summary of the method: (§1)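 Cells were plated at 5,000–40,000 per well according to doubling time and preincubated 24 h at 37 °C in 5% CO2; time-zero plates were then TCA-fixed. Five concentrations (10-fold or ½-log dilutions, DMSO stock) were incubated 48 h. Cells were TCA-fixed, stained with 0.4% SRB and read at 515 nm. GI50 was taken where [(Ti−Tz)/(C−Tz)]×100 = 50.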

[3] = Growth inhibition of human UACC62 cells incubated for 48 hrs by sulforhodamine B assay; conditions: UACC-62, 48 h; summary of the method: as §1
[4] = Growth inhibition of human OVCAR8 cells incubated for 48 hrs by sulforhodamine B assay; conditions: OVCAR-8, 48 h; summary of the method: as §1
[5] = Growth inhibition of human Caki1 cells incubated for 48 hrs by sulforhodamine B assay; conditions: CAKI-1, 48 h; for CC50: read-out: pLC50 (the source's name) (converted)
Summary of the method: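 Cells seeded at 5,000–40,000/well according to doubling time and preincubated 24 h at 37 °C, 5% CO2. Time-zero plates were TCA-fixed. DMSO concentrate was diluted in medium with 50 µg/ml gentamicin to give five concentrations (10-fold or ½ log steps), then exposed 48 h. Cells were TCA-fixed, stained with 0.4% SRB and read at 515 nm. Percent growth was taken against time-zero and control; GI50, TGI and LC50 derived.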

MDA-MB-231 [6] = assay: Growth inhibition of human MDA-MB-231 cells assessed as cell growth at 10^-8 M incubated for 48 hrs by sulforhodamine B assay; conditions: MDA-MB-231, 48 h, read-out: Activity
NCI-H322M = assay: Growth inhibition of human NCI-H322M cells assessed as cell growth at 10^-7 M incubated for 48 hrs by sulforhodamine B assay; conditions: read-out: Activity
[7] = Growth inhibition of human RXF393 cells assessed as cell growth at 10^-5 M incubated for 48 hrs by sulforhodamine B assay; conditions: RXF 393, 48 h, read-out: Activity
MDA-MB-468 [8] = assay: Growth inhibition of human MDA-MB-468 cells assessed as cell growth at 10^-5 M incubated for 48 hrs by sulforhodamine B assay; conditions: MDA-MB-468, 48 h, read-out: Activity
[9] = Growth inhibition of human HOP92 cells assessed as cell growth at 10^-4 M incubated for 48 hrs by sulforhodamine B assay; conditions: HOP-92, 48 h, read-out: Activity
MDA-MB-231 [10] = assay: Growth inhibition of human MDA-MB-231 cells assessed as cell growth at 10 uM incubated for 48 hrs by sulforhodamine B assay; conditions: MDA-MB-231, 48 h, read-out: Activity
K562 = assay: Growth inhibition of human K562 cells assessed as cell growth at 10^-8 M incubated for 48 hrs by sulforhodamine B assay; conditions: K562, 48 h, read-out: Activity
HT-29 = assay: Growth inhibition of human HT-29 cells assessed as cell growth at 10^-6 M incubated for 48 hrs by sulforhodamine B assay; conditions: HT-29, 48 h, read-out: Activity
[11] = Growth inhibition of human SF268 cells assessed as cell growth at 10^-8 M incubated for 48 hrs by sulforhodamine B assay; conditions: SF-268, 48 h, read-out: Activity
U-251 = assay: Growth inhibition of human U251 cells assessed as cell growth at 10^-8 M incubated for 48 hrs by sulforhodamine B assay; conditions: U-251, 48 h, read-out: Activity
Malme-3M = assay: Growth inhibition of human MALME-3M cells assessed as cell growth at 10^-6 M incubated for 48 hrs by sulforhodamine B assay; conditions: read-out: Activity
[12] = Growth inhibition of human TK10 cells assessed as cell growth at 10^-6 M incubated for 48 hrs by sulforhodamine B assay; conditions: TK-10, 48 h, read-out: Activity
[13] = Growth inhibition of human Hs 578T cells assessed as cell growth at 10^-6 M incubated for 48 hrs by sulforhodamine B assay; conditions: read-out: Activity
[14] = Growth inhibition of human HL-60(TB) cells assessed as cell growth at 10^-5 M incubated for 48 hrs by sulforhodamine B assay; conditions: HL-60, 48 h, read-out: Activity
Summary of the method: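 Cells plated at 5,000–40,000/well according to doubling time and preincubated 24 h at 37 °C, 5% CO₂, with time-zero plates TCA-fixed. Drugs were kept as DMSO concentrates at 400× the top concentration and diluted in medium with 50 µg/ml gentamicin. Five 10-fold or ½-log dilutions were run for 48 h, followed by SRB staining and A515. Percent growth = (Ti−Tz)/(C−Tz)×100, or (Ti−Tz)/Tz×100 when Ti<Tz.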

A549 = assay: Growth inhibition of human A549/ATCC cells assessed as cell growth at 10^-5 M incubated for 48 hrs by sulforhodamine B assay; conditions: A549, 48 h, read-out: Activity
Summary of the method: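 Five-dose assay: five concentrations from 10-fold or ½-log serial dilutions. Cells are plated at 5,000–40,000 per well according to doubling time, grown 24 h, then exposed 48 h at 37 °C, 5% CO₂. Fixed with cold 50% TCA (final addition) for 60 min at 4 °C and stained with 0.4% SRB in 1% acetic acid. Bound dye is solubilized in 10 mM Tris base and read at 515 nm. GI₅₀ is where [(Ti−Tz)/(C−Tz)]×100 = 50, with a time-zero plate as Tz.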

KM12 [15] = assay: Growth inhibition of human KM12 cells assessed as cell growth at 10^-5 M incubated for 48 hrs by sulforhodamine B assay; conditions: KM12, 48 h, read-out: Activity
[16] = Growth inhibition of human SNB75 cells assessed as cell growth at 10^-5 M incubated for 48 hrs by sulforhodamine B assay; conditions: SNB-75, 48 h, read-out: Activity
[17] = Growth inhibition of human HCC2998 cells assessed as cell growth at 10 uM incubated for 48 hrs by sulforhodamine B assay; conditions: HCC 2998, 48 h, read-out: Activity
Summary of the method: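 Primary screen at one dose (10 µM) across 60 human cancer cell lines. Readout was growth percent relative to untreated control and time-zero.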

[18] = Growth inhibition of human prostate cancer cells incubated for 48 hrs by sulforhodamine B assay; conditions: Cancer cell lines; for CC50: read-out: LC50 (the source's name)
[19] = read-out: LC50 (the source's name)
[20] = read-out: pLC50 (the source's name) (converted)

`Fc1ccc(-c2nc(Nc3ccc(-c4nc5ccccc5[nH]4)cc3)nc(N3CCOCC3)n2)cc1` gave a growth at 100 µM (MDA-MB-468 [1]) of -19%, a GI50 (KM12 [2]; read-out: GI50) of 2.06 µM and a CC50 (KM12 [2]; [19]) greater than 100 µM. It also gave a TGI (KM12 [2]; read-out: TGI) of 5.69 µM, a GI50 (KM12 [2]; read-out: pGI50 (converted)) of 2.04 µM and a CC50 (KM12 [2]; [20]) greater than 100 µM. For the same compound, the TGI (KM12 [2]; read-out: pTGI (converted)) was 5.62 µM, the GI50 ([3]; read-out: GI50) was 1.7 µM and the TGI ([3]; read-out: TGI) was 3.56 µM. The GI50 ([3]; read-out: pGI50 (converted)) was 1.7 µM, the TGI ([3]; read-out: pTGI (converted)) was 3.55 µM and the GI50 ([4]; read-out: GI50) was 3.26 µM. The CC50 [4, 19] was greater than 100 µM, the TGI ([4]; read-out: TGI) was 10.8 µM and the GI50 ([4]; read-out: pGI50 (converted)) was 3.24 µM. It also gave a CC50 [4, 20] greater than 100 µM, a TGI ([4]; read-out: pTGI (converted)) of 10.7 µM and an LC50 [5] greater than 100 µM. For the same compound, the GI50 ([5]; read-out: GI50) was 1.98 µM, the TGI ([5]; read-out: TGI) was 5.02 µM and the GI50 ([5]; read-out: pGI50 (converted)) was 2 µM. It also gave a CC50 [5] greater than 100 µM, a TGI ([5]; read-out: pTGI (converted)) of 5.01 µM and a growth at 0.01 µM (MDA-MB-231 [6]) of 92%. For the same compound, the growth at 0.1 µM (NCI-H322M) was 102%, the growth at 10 µM [7] was -37% and the growth at 10 µM (MDA-MB-468 [8]) was -14%. For the same compound, the growth at 100 µM [9] was -58%, the growth at 10 µM (MDA-MB-231 [10]) was 5.74% and the growth at 0.01 µM (K562) was 104%. It also gave a growth at 1 µM (HT-29) of 96%, a growth at 0.01 µM [11] of 95% and a growth at 0.01 µM (U-251) of 101%. The growth at 1 µM (Malme-3M) was 104%, the growth at 1 µM [12] was 100% and the growth at 1 µM [13] was 71%. It also gave a growth at 10 µM [14] of -27%, a growth at 10 µM (A549) of 3% and a growth at 10 µM (KM12 [15]) of -28%. For the same compound, the growth at 10 µM [16] was 1%, the growth at 10 µM [17] was -19.9% and the GI50 [18] was 3.46 µM. For the same compound, the TGI [18] was 6.66 µM and the CC50 [18] was greater than 100 µM.
In the case of `c1ccc(-c2nc(Nc3ccc(-c4nc5ccccc5[nH]4)cc3)nc(N3CCOCC3)n2)cc1`, the growth at 100 µM (MDA-MB-468 [1]) is reported as -58%, the GI50 (KM12 [2]; read-out: GI50) is reported as 1.62 µM and the CC50 (KM12 [2]; [19]) is reported as 6.3 µM. It also gave a TGI (KM12 [2]; read-out: TGI) of 3.19 µM, a GI50 (KM12 [2]; read-out: pGI50 (converted)) of 1.62 µM and a CC50 (KM12 [2]; [20]) of 6.31 µM. For the same compound, the TGI (KM12 [2]; read-out: pTGI (converted)) was 3.16 µM, the GI50 ([3]; read-out: GI50) was 1.66 µM and the CC50 [3, 19] was 7.29 µM. It also gave a TGI ([3]; read-out: TGI) of 3.48 µM, a GI50 ([3]; read-out: pGI50 (converted)) of 1.66 µM and a CC50 [3, 20] of 7.24 µM. The TGI ([3]; read-out: pTGI (converted)) was 3.47 µM, the GI50 ([4]; read-out: GI50) was 1.72 µM and the CC50 [4, 19] was 6.79 µM. For the same compound, the TGI ([4]; read-out: TGI) was 3.41 µM, the GI50 ([4]; read-out: pGI50 (converted)) was 1.7 µM and the CC50 [4, 20] was 6.76 µM. It also gave a TGI ([4]; read-out: pTGI (converted)) of 3.39 µM, an LC50 [5] of 5.06 µM and a GI50 ([5]; read-out: GI50) of 1.28 µM. It also gave a TGI ([5]; read-out: TGI) of 2.54 µM, a GI50 ([5]; read-out: pGI50 (converted)) of 1.29 µM and a CC50 [5] of 5.01 µM. It also gave a TGI ([5]; read-out: pTGI (converted)) of 2.57 µM, a growth at 0.01 µM (MDA-MB-231 [6]) of 97% and a growth at 0.1 µM (NCI-H322M) of 101%. The growth at 10 µM [7] was -63%, the growth at 10 µM (MDA-MB-468 [8]) was -57% and the growth at 100 µM [9] was -85%. It also gave a growth at 10 µM (MDA-MB-231 [10]) of -63.3%, a growth at 0.01 µM (K562) of 86% and a growth at 1 µM (HT-29) of 36%. The growth at 0.01 µM [11] was 96%, the growth at 0.01 µM (U-251) was 105% and the growth at 1 µM (Malme-3M) was 103%. It also gave a growth at 1 µM [12] of 119%, a growth at 1 µM [13] of 78% and a growth at 10 µM [14] of -44%. The growth at 10 µM (A549) was -63%, the growth at 10 µM (KM12 [15]) was -84% and the growth at 10 µM [16] was -88%. It also gave a growth at 10 µM [17] of -80.7%, a GI50 [18] of 1.51 µM and a TGI [18] of 3.07 µM. It also gave a CC50 [18] of 6.25 µM.
